The values below come from ChEMBL document CHEMBL2069280, “Synthesis and evaluation of sulfonylnitrophenylthiazoles (SNPTs) as thyroid hormone receptor-coactivator interaction inhibitors” (J Med Chem, 2012).

The first data set is described as follows: Permeability of compound by PAMPA at pH 7.4. The format is ADME.
Details: not given
In a few lines: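 Parallel artificial membrane permeation assay at pH 7.4, read as permeability in 10^-6 cm/s. Mean of a single triplicate experiment.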
For orientation: The PAMPA barrier holds no transporters, so it reflects passive diffusion.
`CN(Cc1ccccc1)C(=O)c1sc(-c2ccc(S(C)(=O)=O)c([N+](=O)[O-])c2)nc1C(F)(F)F` had a permeability of 1500 ×10⁻⁶ cm/s.

On to `CN(Cc1cccc(F)c1)C(=O)c1cnc(-c2ccc(S(C)(=O)=O)c([N+](=O)[O-])c2)s1`, for which the permeability turned out to be 1030 ×10⁻⁶ cm/s.

In turn, `CS(=O)(=O)c1ccc(C(=O)OCC(=O)NC23CC4CC(CC(C4)C2)C3)cc1[N+](=O)[O-]` yielded a permeability of 167 ×10⁻⁶ cm/s.

For the compound `Cc1nc(-c2ccc(S(C)(=O)=O)c([N+](=O)[O-])c2)sc1C(=O)N1CCC(C)CC1`, the permeability is 912 ×10⁻⁶ cm/s.

`CS(=O)(=O)c1ccc(-c2ncc(C(=O)NC34CC5CC(CC(C5)C3)C4)s2)cc1[N+](=O)[O-]` gave a permeability of 379 ×10⁻⁶ cm/s.

As to `CN(Cc1ccccc1F)C(=O)c1sc(-c2ccc(S(C)(=O)=O)c([N+](=O)[O-])c2)nc1C(F)(F)F`, the permeability was 221 ×10⁻⁶ cm/s.

For `CS(=O)(=O)c1ccc(-c2nc(-c3ccccc3)c(C(=O)N3CCCCC3)s2)cc1[N+](=O)[O-]`, the permeability worked out at 971 ×10⁻⁶ cm/s.

Compound `CCCN(C(=O)c1csc(-c2ccc(S(C)(=O)=O)c([N+](=O)[O-])c2)n1)c1ccccc1` came in with a permeability of 1620 ×10⁻⁶ cm/s.

Take `CC1(C)CC2CC(C)(CN2C(=O)c2sc(-c3ccc(S(C)(=O)=O)c([N+](=O)[O-])c3)nc2C(F)(F)F)C1` (centres undefined): the permeability stood at 8 ×10⁻⁶ cm/s.

On to `CS(=O)(=O)c1ccc(-c2nc(C(F)(F)F)c(C(=O)N3CCCCC3)s2)cc1[N+](=O)[O-]`, for which the permeability was 791 ×10⁻⁶ cm/s.

Take `CC1Cc2ccccc2N1C(=O)c1sc(-c2ccc(S(C)(=O)=O)c([N+](=O)[O-])c2)nc1C(F)(F)F` (centres undefined): the permeability is 43 ×10⁻⁶ cm/s.

For `Cc1nc(-c2ccc(S(C)(=O)=O)c([N+](=O)[O-])c2)sc1C(=O)N1CC2(C)CC1CC(C)(C)C2` (centres undefined), the permeability is 1420 ×10⁻⁶ cm/s.

Compound `CS(=O)(=O)c1ccc(-c2nc(C(F)(F)F)c(C(=O)N3CCc4ccccc4C3)s2)cc1[N+](=O)[O-]` had a permeability of 84 ×10⁻⁶ cm/s.

Take `CCc1nc(-c2ccc(S(C)(=O)=O)c([N+](=O)[O-])c2)sc1C(=O)N1CCCCC1`: the permeability was 657 ×10⁻⁶ cm/s.

`CN(Cc1cccc(F)c1)C(=O)c1sc(-c2ccc(S(C)(=O)=O)c([N+](=O)[O-])c2)nc1C(F)(F)F` yielded a permeability of 271 ×10⁻⁶ cm/s.

Compound `Cc1nc(-c2ccc(S(C)(=O)=O)c([N+](=O)[O-])c2)sc1C(=O)N1CCCCC1` showed a permeability of 280 ×10⁻⁶ cm/s.

Regarding `CCc1nc(-c2ccc(S(C)(=O)=O)c([N+](=O)[O-])c2)sc1C(=O)N1CC2(C)CC1CC(C)(C)C2` (centres undefined), the permeability came out at 949 ×10⁻⁶ cm/s.

The compound `CS(=O)(=O)c1ccc(-c2ncc(C(=O)N3CCCCC3)s2)cc1[N+](=O)[O-]` yielded a permeability of 287 ×10⁻⁶ cm/s.

Staying with this data set, now noted: read-out: permeability.
As for `CC1CCN(C(=O)c2sc(-c3ccc(S(C)(=O)=O)c([N+](=O)[O-])c3)nc2C(F)(F)F)CC1`, the Papp came to 702 ×10⁻⁶ cm/s.
